Test results taken from ChEMBL document CHEMBL5357066, “Development of Novel Membrane Disrupting Lipoguanidine Compounds Sensitizing Gram-Negative Bacteria to Antibiotics” (ACS Med Chem Lett, 2024).
Values after ≈ are worked out from the molar mass of the structure shown.

Columns and labels:
[1] = test system: Klebsiella pneumoniae; assay: Synergistic antibacterial activity against Klebsiella pneumoniae NCTC 13368 assessed as rifampicin MIC at 30 microg/ml incubated for overnight by microbroth dilution checkerboard assay; type: functional; settings: dose 30 µg/ml
[2] = test system: Klebsiella pneumoniae; assay: Synergistic antibacterial activity against Klebsiella pneumoniae M6 assessed as rifampicin MIC at 30 microg/ml incubated for overnight by microbroth dilution checkerboard assay; type: functional; settings: dose 30 µg/ml
[3] = test system: Acinetobacter baumannii; assay: Synergistic antibacterial activity against Acinetobacter baumannii AYE assessed as rifampicin MIC at 30 microg/ml incubated for overnight by microbroth dilution checkerboard assay; type: functional; settings: dose 30 µg/ml
[4] = test system: Acinetobacter baumannii; assay: Synergistic antibacterial activity against Acinetobacter baumannii ATCC 17978 assessed as rifampicin MIC at 30 microg/ml incubated for overnight by microbroth dilution checkerboard assay; type: functional; settings: dose 30 µg/ml
[5] = test system: Pseudomonas aeruginosa; assay: Synergistic antibacterial activity against Pseudomonas aeruginosa PAO1 assessed as rifampicin MIC at 30 microg/ml incubated for overnight by microbroth dilution checkerboard assay; type: functional; settings: dose 30 µg/ml
In short: (§1)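 Fixed-concentration combination MIC in TSB. The first agent was set in a two-fold dilution series (100 µL/well), then 50 µL/well of the second agent at a fixed concentration was added; PMBN was fixed at 30 µg/mL. Bacteria at OD 0.02 (50 µL) went into 150 µL of compounds, overnight at 37 °C. MIC was the lowest concentration without visible growth (<0.1 OD600).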

[6] = test system: Pseudomonas aeruginosa; assay: Synergistic antibacterial activity against Pseudomonas aeruginosa NCTC 13437 assessed as rifampicin MIC at 30 microg/ml incubated for overnight by microbroth dilution checkerboard assay; type: functional; settings: dose 30 µg/ml; in short: as §1
[7] = test system: Escherichia coli; assay: Synergistic antibacterial activity against Escherichia coli NCTC 12923 assessed as rifampicin MIC at 30 microg/ml incubated for overnight by microbroth dilution checkerboard assay; type: functional; settings: dose 30 µg/ml
[8] = test system: Pseudomonas aeruginosa; assay: Antibacterial activity against Pseudomonas aeruginosa NCTC 13437 assessed as bacterial growth inhibition incubated for overnight by microbroth dilution method; type: functional
In short: (§2)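 Broth microdilution in Tryptic Soy Broth. DMSO stocks were diluted in TSB as 2-fold series. Overnight TSB cultures were back-diluted to OD 0.01 and mixed 1:1 with compound. Incubation was overnight at 37 °C. MIC was the lowest concentration without visible growth (<0.1 OD600). DMSO vehicle was checked at equivalent concentrations.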

[9] = test system: Acinetobacter baumannii; assay: Antibacterial activity against Acinetobacter baumannii AYE assessed as bacterial growth inhibition incubated for overnight by microbroth dilution method; type: functional; in short: as §2
[10] = test system: Acinetobacter baumannii; assay: Antibacterial activity against Acinetobacter baumannii ATCC 17978 assessed as bacterial growth inhibition incubated for overnight by microbroth dilution method; type: functional; in short: as §2
[11] = test system: Pseudomonas aeruginosa; assay: Antibacterial activity against Pseudomonas aeruginosa PAO1 assessed as bacterial growth inhibition incubated for overnight by microbroth dilution method; type: functional; in short: as §2
[12] = test system: Escherichia coli; assay: Antibacterial activity against Escherichia coli NCTC 12923 assessed as bacterial growth inhibition incubated for overnight by microbroth dilution method; type: functional; in short: as §2
[13] = test system: Klebsiella pneumoniae; assay: Synergistic antibacterial activity against Klebsiella pneumoniae NCTC 13368 assessed as rifampicin MIC at <=0.25 times MIC incubated for overnight by microbroth dilution checkerboard assay; type: functional
In short: (§3)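 Checkerboard microdilution under MIC conditions (TSB, overnight, 37 °C). Two-fold series of each agent were combined on one plate before bacteria were added, and single-agent MICs were measured on the same plate. FIC = sum of combination MIC/alone MIC for each agent, taken from the most synergistic well. Three independent repeats, mean ± SD. ≤0.5 was taken as strong synergy and 0.5–<1 as weak.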

[14] = test system: Klebsiella pneumoniae; assay: Synergistic antibacterial activity against […] Klebsiella pneumoniae M6 assessed as rifampicin MIC at <=0.25 times MIC incubated for overnight by microbroth dilution checkerboard assay; type: functional
In short: (§4)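 Checkerboard run under the MIC conditions (TSB, overnight, 37 °C). Antibiotic and lipoguanidine 2-fold series were combined on one plate before bacteria were added. Growth/no-growth was scored as for the MIC (<0.1 OD600). Single-agent MICs were measured on the same plates. Three independent repeats were done.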

[15] = test system: Acinetobacter baumannii; assay: Synergistic antibacterial activity against Acinetobacter baumannii AYE assessed as rifampicin MIC at <=0.25 times MIC incubated for overnight by microbroth dilution checkerboard assay; type: functional; in short: as §3
[16] = test system: Acinetobacter baumannii; assay: Synergistic antibacterial activity against Acinetobacter baumannii ATCC 17978 assessed as rifampicin MIC at <=0.25 times MIC incubated for overnight by microbroth dilution checkerboard assay; type: functional; in short: as §3
[17] = test system: Pseudomonas aeruginosa; assay: Synergistic antibacterial activity against Pseudomonas aeruginosa PAO1 assessed as rifampicin MIC at <=0.25 times MIC incubated for overnight by microbroth dilution checkerboard assay; type: functional
In short: (§5)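 Checkerboard microdilution in Tryptic Soy Broth, run like the MIC assay. Overnight TSB cultures were back-diluted to OD 0.01 and added 1:1 to the combined two-fold series of both agents, then incubated overnight at 37 °C. Growth/no-growth was called at <0.1 OD600. MICs alone were read on the same plates. FIC index came from the most synergistic well; three independent repeats, mean ± SD.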

[18] = test system: Pseudomonas aeruginosa; assay: Synergistic antibacterial activity against Pseudomonas aeruginosa NCTC 13437 assessed as rifampicin MIC at <=0.25 times MIC incubated for overnight by microbroth dilution checkerboard assay; type: functional; in short: as §5
[19] = test system: Escherichia coli; assay: Synergistic antibacterial activity against Escherichia coli NCTC 12923 assessed as rifampicin MIC at <=0.25 times MIC incubated for overnight by microbroth dilution checkerboard assay; type: functional; in short: as §3
[20] = test system: Klebsiella pneumoniae; assay: Synergistic antibacterial activity against […] Klebsiella pneumoniae NCTC 13368 assessed as novobiocin MIC at <=0.25 times MIC incubated for overnight by microbroth dilution checkerboard assay; type: functional; in short: as §4
[21] = test system: Klebsiella pneumoniae; assay: Synergistic antibacterial activity against […] Klebsiella pneumoniae M6 assessed as novobiocin MIC at <=0.25 times MIC incubated for overnight by microbroth dilution checkerboard assay; type: functional; in short: as §4
[22] = test system: Acinetobacter baumannii; assay: Synergistic antibacterial activity against Acinetobacter baumannii AYE assessed as novobiocin MIC at <=0.25 times MIC incubated for overnight by microbroth dilution checkerboard assay; type: functional; in short: as §3
[23] = test system: Acinetobacter baumannii; assay: Synergistic antibacterial activity against Acinetobacter baumannii ATCC 17978 assessed as novobiocin MIC at <=0.25 times MIC incubated for overnight by microbroth dilution checkerboard assay; type: functional; in short: as §3
[24] = test system: Pseudomonas aeruginosa; assay: Synergistic antibacterial activity against Pseudomonas aeruginosa PAO1 assessed as novobiocin MIC at <=0.25 times MIC incubated for overnight by microbroth dilution checkerboard assay; type: functional; in short: as §5
[25] = test system: Pseudomonas aeruginosa; assay: Synergistic antibacterial activity against Pseudomonas aeruginosa NCTC 13437 assessed as novobiocin MIC at <=0.25 times MIC incubated for overnight by microbroth dilution checkerboard assay; type: functional; in short: as §5
[26] = test system: Escherichia coli; assay: Synergistic antibacterial activity against Escherichia coli NCTC 12923 assessed as novobiocin MIC at <=0.25 times MIC incubated for overnight by microbroth dilution checkerboard assay; type: functional; in short: as §3
[27] = test system: Erythrocyte; assay: Hemolytic activity in human Red blood cells at 512 microg/ml measured after 1 hrs by absorbance based assay; type: toxicity, cell-based; settings: dose 512 µg/ml
In short: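 Titrations in PBS were incubated with freshly collected human red blood cells for 1 h at 37 °C. Controls were 0.1% Triton-X-100 (full lysis) and PBS alone (no lysis). After centrifugation, supernatant OD550 was read. % haemolysis = (AP−AB)/(AC−AB)×100. Data are means and standard error of three biological replicates.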

[28] = test system: Klebsiella pneumoniae; assay: Synergistic antibacterial activity against Klebsiella pneumoniae NCTC 13368 assessed as fold change in rifampicin MIC at <=0.25 times MIC incubated for overnight by microbroth dilution checkerboard assay relative to rifampicin alone; type: functional; in short: as §4
[29] = test system: Acinetobacter baumannii; assay: Synergistic antibacterial activity against Acinetobacter baumannii AYE assessed as fold change in rifampicin MIC at <=0.25 times MIC incubated for overnight by microbroth dilution checkerboard assay relative to rifampicin alone; type: functional; in short: as §3
[30] = test system: Acinetobacter baumannii; assay: Synergistic antibacterial activity against Acinetobacter baumannii ATCC 17978 assessed as fold change in rifampicin MIC at <=0.25 times MIC incubated for overnight by microbroth dilution checkerboard assay relative to rifampicin alone; type: functional; in short: as §3
[31] = test system: Pseudomonas aeruginosa; assay: Synergistic antibacterial activity against Pseudomonas aeruginosa PAO1 assessed as fold change in rifampicin MIC at <=0.25 times MIC incubated for overnight by microbroth dilution checkerboard assay relative to rifampicin alone; type: functional; in short: as §5
[32] = test system: Pseudomonas aeruginosa; assay: Synergistic antibacterial activity against Pseudomonas aeruginosa NCTC 13437 assessed as fold change in rifampicin MIC at <=0.25 times MIC incubated for overnight by microbroth dilution checkerboard assay relative to rifampicin alone; type: functional; in short: as §5
[33] = test system: Escherichia coli; assay: Synergistic antibacterial activity against Escherichia coli NCTC 12923 assessed as fold change in rifampicin MIC at <=0.25 times MIC incubated for overnight by microbroth dilution checkerboard assay relative to rifampicin alone; type: functional; in short: as §3
[34] = test system: Klebsiella pneumoniae; assay: Synergistic antibacterial activity against Klebsiella pneumoniae NCTC 13368 assessed as fold change in novobiocin MIC at <=0.25 times MIC incubated for overnight by microbroth dilution checkerboard assay relative to novobiocin alone; type: functional; in short: as §3
[35] = test system: Klebsiella pneumoniae; assay: Synergistic antibacterial activity against Klebsiella pneumoniae M6 assessed as fold change in novobiocin MIC at <=0.25 times MIC incubated for overnight by microbroth dilution checkerboard assay relative to novobiocin alone; type: functional; in short: as §3
[36] = test system: Acinetobacter baumannii; assay: Synergistic antibacterial activity against Acinetobacter baumannii AYE assessed as fold change in novobiocin MIC at <=0.25 times MIC incubated for overnight by microbroth dilution checkerboard assay relative to novobiocin alone; type: functional; in short: as §3
[37] = test system: Acinetobacter baumannii; assay: Synergistic antibacterial activity against Acinetobacter baumannii ATCC 17978 assessed as fold change in novobiocin MIC at <=0.25 times MIC incubated for overnight by microbroth dilution checkerboard assay relative to novobiocin alone; type: functional; in short: as §3
[38] = test system: Pseudomonas aeruginosa; assay: Synergistic antibacterial activity against Pseudomonas aeruginosa PAO1 assessed as fold change in novobiocin MIC at <=0.25 times MIC incubated for overnight by microbroth dilution checkerboard assay relative to novobiocin alone; type: functional; in short: as §5
[39] = test system: Pseudomonas aeruginosa; assay: Synergistic antibacterial activity against Pseudomonas aeruginosa NCTC 13437 assessed as fold change in novobiocin MIC at <=0.25 times MIC incubated for overnight by microbroth dilution checkerboard assay relative to novobiocin alone; type: functional; in short: as §3
[40] = test system: Escherichia coli; assay: Synergistic antibacterial activity against Escherichia coli NCTC 12923 assessed as fold change in novobiocin MIC at <=0.25 times MIC incubated for overnight by microbroth dilution checkerboard assay relative to novobiocin alone; type: functional; in short: as §3
[41] = test system: Klebsiella pneumoniae; assay: Antibacterial activity against Klebsiella pneumoniae M6 assessed as bacterial growth inhibition incubated for overnight by microbroth dilution method
[42] = test system: Klebsiella pneumoniae; assay: Antibacterial activity against ESBL Klebsiella pneumoniae NCTC 13368 assessed as bacterial growth inhibition incubated for overnight by microbroth dilution method

Which results are given for `CC(C)C[C@@H]1NC(=O)[C@@H](Cc2ccccc2)NC(=O)[C@H](CCN)NC(=O)[C@@H](NC(=O)[C@H](CCN)NC(=O)[C@@H](N)[C@@H](C)O)CCNC(=O)[C@H]([C@@H](C)O)NC(=O)[C@@H](CCN)NC(=O)[C@H](CCN)NC1=O`?
MIC [1]: 1 µg/mL; MIC [2]: 0.5 µg/mL; MIC [3]: 0.25 µg/mL; MIC [4]: ≤ 0.125 µg/mL; MIC [5]: ≤ 0.125 µg/mL; MIC [6]: ≤ 0.125 µg/mL; MIC [7]: ≤ 0.125 µg/mL

What does the source list for `CCCCCCCCCCNC(=N)NCCCCNC(=N)N`?
MIC [8]: > 128 µg/mL; MIC [9]: > 128 µg/mL; MIC [10]: > 128 µg/mL; MIC [11]: 64 µg/mL (≈ 205 µM); MIC [12]: 64 µg/mL (≈ 205 µM); MIC [13]: ≤ 0.125 µg/mL; MIC [14]: ≤ 0.125 µg/mL; MIC [15]: ≤ 0.125 µg/mL; MIC [16]: ≤ 0.125 µg/mL; MIC [17]: 2 µg/mL; MIC [18]: ≤ 0.125 µg/mL; MIC [19]: ≤ 0.125 µg/mL; MIC [20]: 8 µg/mL; MIC [21]: 1 µg/mL; MIC [22]: 0.125 µg/mL; MIC [23]: 0.125 µg/mL; MIC [24]: 4 µg/mL; MIC [25]: 4 µg/mL; MIC [26]: 2 µg/mL; Activity [27]: Toxic; fold change (FC) [28]: >=4; fold change (FC) [29]: >=4; fold change (FC) [30]: >=4; fold change (FC) [31]: >=4; fold change (FC) [32]: >=4; fold change (FC) [33]: >=4; fold change (FC) [34]: >=4; fold change (FC) [35]: >=4; fold change (FC) [36]: >=4; fold change (FC) [37]: >=4; fold change (FC) [38]: >=4; fold change (FC) [39]: >=4; fold change (FC) [40]: >=4; MIC [41]: > 128 µg/mL; MIC [42]: > 128 µg/mL
